EP2 antag = human EP2 receptor antagonists, primary screen, TR-FRET cAMP, C6 glioma cells; Prostaglandin E2 receptor EP2 subtype (Homo sapiens), P43116; C6 glioma cells expressing human EP2; cells stimulated with saturating PGE2; inhibition, % at 25 µM; 0.52% of 260,000 active; AID 1422, 2008;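 active = percent inhibition above 40 after rounding to a whole number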;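 note: rat C6 glioma host cells with rolipram phosphodiesterase inhibitor present; the protocol text gives 20 µM as final concentration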
Target sequence (P43116 whole entry, looked up): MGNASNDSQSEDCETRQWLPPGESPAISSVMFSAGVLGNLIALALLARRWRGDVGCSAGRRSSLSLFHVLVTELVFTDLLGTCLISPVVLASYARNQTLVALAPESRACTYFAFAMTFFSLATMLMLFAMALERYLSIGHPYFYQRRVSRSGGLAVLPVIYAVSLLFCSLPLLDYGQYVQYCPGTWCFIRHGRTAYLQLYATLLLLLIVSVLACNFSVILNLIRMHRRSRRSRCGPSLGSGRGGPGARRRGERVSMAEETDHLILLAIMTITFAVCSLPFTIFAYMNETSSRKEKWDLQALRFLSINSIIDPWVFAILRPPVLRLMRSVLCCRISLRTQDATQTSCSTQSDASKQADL
JMJD2C inh = inhibitors of GASC-1 histone demethylase, primary screen, biochemical, fluorescence, DELFIA europium | GST-JMJD2C(1-420) H3K9me3 demethylation | inhibition, % at 2.35 µM | 0.069% of 330,000 active;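 active = more than half of a compound's replicate wells show inhibition beyond 50%, single wells judged on their own value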;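 note: signal counts dimethyl H3K9 product captured on neutravidin plate; 0% = median of DMSO wells and 100% = 0.3 times that DMSO median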
EP2 modulator = EP2 receptor modulators, cAMP readout, primary screen, cell-based, HTRF cAMP, PGE2 stimulation; EP2-expressing cells, cAMP HTRF FRET, PGE2 co-stimulation; 0.83% of 260,000 active; induction, % at 25 µM; Prostaglandin E2 receptor EP2 subtype (Homo sapiens), P43116; AID 940, 2007;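 active = compounds whose cAMP rise, as percent of the full-agonist control response, exceeds 60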;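 note: rat C6 glioma line stably carrying human EP2 under a CMV promoter; the protocol text gives 20 µM as final concentration; 100% = response of wells given 1 µM PGE2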
NR2E3 ag-1 = NR2E3 agonists in two-hybrid cells, primary screen, cell-based, luminescence, CHO-S, Gal4-NCOR/VP16-NR2E3; luciferase; inhibition of corepressor binding, % at 3.98 µM; 0.35% of 360,000 active;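 active = inhibition above the mean of all tested compounds plus 3 SD, cut at about 70% in these data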;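 note: 0% = DMSO with NR2E3 transfected cells and 100% = cells lacking NR2E3 construct; higher means lower luciferase signal from less NR2E3 corepressor binding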
NR2E3 ag-2 = inhibitors of NR2E3-RetCOR corepressor binding, primary screen, NR2E3 agonist project, biochemical, TR-FRET, GST-NR2E3, biotin-RetCOR | Photoreceptor-specific nuclear receptor (Homo sapiens), Q9Y5X4 | AID 2300, 2010 | inhibition of corepressor binding, % at 4.78 µM | 0.12% of 320,000 active | 1536-well;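 active = percent inhibition above the cutoff of mean plus 3 SD of all tested compounds, set per screening campaign, cut at about 20% in these data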;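 note: 0% = DMSO wells and 100% = biotin wells as full block of FRET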
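System: GST-tagged NR2E3 plus biotinylated RetCOR corepressor; Buffer or medium: pH 7.5 Tris-based buffer; Probe or stimulus: RetCOR corepressor, biotinylated, 7 nM; Doses: compound at 4.8 µM, single dose; Schedule: 5 h incubation at 4 °C; Technique: time-resolved FRET; Evaluation: percent inhibition of TR-FRET ratio; Replication: one well per compound, singlicate testing.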
Furin inh = human furin inhibitors, primary screen, biochemical, fluorescence intensity. purified furin, fluorogenic substrate cleavage. inhibition, % at 20 µM or 30 µM. 0.061% of 220,000 active; in the data active = inhibition above about 25%
EP2 confirm = cAMP induction in EP2, EP4, beta2-AR and parental cells, confirmation, counter-screen for EP2 modulator project, cell-based, five parallel assays, C6 glioma, HEK293; cAMP HTRF induction; plus low (about EC15) PGE2 agonist; calls only at 20 µM (by protocol); shares compounds with EP2 modulator; 47% of 1,300 active;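 active = cAMP induction above 50% in the main assay while under 30% in all four parallel counter assays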;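 note: rat C6 glioma cells stably expressing human EP2 receptor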
The depositor's hits bear a star; i = inactive; x = no result given; + = active, no number. An excerpt weighted towards active compounds, which were near 1.3% of everything screened.

SMILES	EP2 antag	JMJD2C inh	EP2 modulator	NR2E3 ag-1	NR2E3 ag-2	Furin inh	EP2 confirm
CSc1ncc(C(=O)Nc2ccc(Oc3ccc4c(c3)OCO4)cc2)cn1	4.5	x	-85.5	x	x	x	x
CCOC(=O)c1c(C2COc3ccccc3O2)csc1N (stereo unspecified)	8.3	-2.4	70.2*	-6.7	0.8	-12.4	+
Cc1ccc(Nc2nc(N)c([N+](=O)[O-])c(N3CCC(C)CC3)n2)cc1C	10.9	-3.1	54.3	-14.1	-0.1	-16.3	x
Cc1noc(C)c1CSc1nc2ccccc2c(=O)n1-c1ccccc1	14.8	-2.2	52.6	-150.3	0.2	-24.6	i
C=CCCC1(C)C(=O)N(c2ccccc2)c2ccccc21 (stereo unspecified)	4.7	-3.3	76.7*	-9.3	0.5	-16.6	+
C=CCc1cc(C=O)cc(OCC)c1OCc1ccc(Cl)cc1	6.0	2.4	86.8*	-4.4	0.1	-3.4	+
Cc1cccc(C)c1OCc1nnc(SCC(=O)Nc2nccs2)n1-c1ccccc1	-2.4	-3.9	51.1	-11.4	0.5	-21.8	i
CCOC(=O)c1ccc(N=c2ssnc2Cl)cc1	7.6	37.9	-48.2	-22.1	x	-17.3	x
Cc1ccccc1NC(=O)c1cc(=O)[nH]c2ccccc12	13.5	x	-17.3	x	x	x	x
COC(=O)C12CCC(C)(c3nc4ccccc4nc31)C2(C)C (stereo unspecified)	6.0	8.3	17.4	-13.0	2.1	-27.7	x
Cc1cccc(CSC(=N)N)c1	9.7	-13.7	10.0	4.3	-1.6	-21.2	x
Cc1ccc(C)c(CN2C(=O)C(C)Oc3ccc(C)cc32)c1 (stereo unspecified)	4.0	-0.8	79.8*	7.4	-0.3	-13.4	+
COCCNC(=S)N(Cc1ccc(OC)cc1)Cc1cc2ccc(C)c(C)c2[nH]c1=O	9.1	x	-27.0	x	x	x	x
COCCn1c(SC(C(=O)Nc2cc(C)ccc2OC)c2ccccc2)nnc1-c1ccc(Cl)cc1 (stereo unspecified)	7.6	0.3	55.1	-2.5	0.8	-13.2	i
O=C(Nc1ccc(CN2CCOCC2)cc1)c1ccc(Br)o1	x	-22.5	x	-85.5	4.2	x	x
S=c1[nH]nc(-c2cc3c(s2)-c2ccccc2CC3)o1	15.4	9.3	-4.9	-71.8	2.2	-52.3	x
COc1ccc(-n2c(COc3ccc(Cl)cc3)nnc2SCc2ccc(C#N)cc2)cc1	5.3	-2.3	53.0	-34.7	2.7	-0.9	i
O=C1C(=O)N(CCOCCO)C(c2cccs2)/C1=C(/O)c1ccc(Cl)cc1 (stereo unspecified)	10.2	x	1.5	x	x	x	x
Cc1ccccc1CSCC(=O)Nc1ccccc1-c1ccccc1	0.2	4.2	81.2*	8.8	-2.5	-8.4	+
COc1cc(C(=O)NCc2noc(-c3ccc(C)cc3)n2)c2ccccc2n1	7.8	x	-33.1	x	x	x	x
Cc1ccc(Cl)cc1NC(C#N)c1ccccc1 (stereo unspecified)	11.2	9.3	62.9*	-3.6	0.7	-16.4	x
CCOC(=O)/C=C(\C)Sc1cc(=O)oc2ccccc12	11.3	-22.4	40.5	-2.0	-1.1	-10.8	x
Fc1ccccc1Nc1nc2c(s1)CCc1ccccc1-2	21.2	x	79.2*	x	x	-14.0	+
C=CCn1c(SCc2c(C)noc2C)nc2ccccc2c1=O	3.4	-1.2	70.6*	-10.6	1.2	-7.3	i
Cc1ccsc1-c1n[nH]c(=S)n1C1CCCCC1	6.0	16.1	62.9*	-22.0	3.7	-4.2	i
SMILES	EP2 antag	JMJD2C inh	EP2 modulator	NR2E3 ag-1	NR2E3 ag-2	Furin inh	EP2 confirm
Cc1ccc2c(c1)N(Cc1cccc(Cl)c1)C(=O)c1cccnc1O2	7.3	-3.4	71.0*	-17.8	3.5	-10.6	+
CCOC(=O)c1c(NC(=O)c2ccc(-n3cnnn3)cc2)sc2c1CCCC2	7.2	-0.7	57.7	-10.5	x	-21.7	+
COc1ccc([C@H](C)NC[C@H](O)c2ccc(O)c(NC=O)c2)cc1	12.3	-6.4	81.2*	-6.3	1.2	-36.1	x
COc1ccc(N/C=C(\C#N)c2nc3ccccc3n2C)c(OC)c1	5.8	-1.6	63.0*	-42.2	1.6	0.1	x
CN(Cc1ccco1)C(=O)c1cccc(S(=O)(=O)N2CCN(Cc3ccccc3)CC2)c1	x	x	x	-5.8	x	x	x
CC(C)Oc1ccc(/C=C(/NC(=O)c2ccccc2)C(=O)NCCC(=O)O)cc1	3.2	7.9	71.5*	7.9	-4.0	-21.0	i
Cc1ccc2c(c1)N(CC(=O)N(Cc1ccccn1)C1CC1)C(=O)C(C(C)C)O2 (stereo unspecified)	7.5	x	18.6	x	x	x	x
Cc1cc(C)c2[nH]c(=O)c(CN(CCCO)C(=O)NC3CCCCC3)cc2c1	10.8	x	30.6	x	x	x	x
Cc1ccc2nc(N3CCC(C(=O)O)CC3)nc(-c3ccccc3)c2c1	12.8	7.8	90.6*	-5.9	3.4	2.9	i
O=c1c2ccccc2c(-c2ccccc2)nn1-c1ccc(Cl)c(Cl)c1	6.8	-1.7	70.4*	-7.0	2.5	-10.6	i
Cc1ccc(C(=O)c2coc3ccc(OCC(=O)O)cc23)cc1	2.2	-2.8	69.3*	-88.7	-0.9	-16.7	+
O=c1[nH]c2ccc(Cl)cc2c(-c2ccccc2)c1CN1CCOCC1	5.6	-5.7	20.3	-3.0	3.0	-2.3	x
O=C1C(Nc2ccccc2)=C(N2CCCCC2)C(=O)c2ccccc21	22.7	1.0	-3.6	-40.5	3.5	-13.3	x
CCOc1ccccc1C(=O)Nc1ccccc1O	10.6	-1.2	-7.7	5.4	3.0	-16.6	x
O=C(COc1ccc(Cl)cc1)Nc1nc2ccc(F)cc2s1	8.9	x	-38.3	x	x	x	x
COC(=O)c1ccccc1NC(=O)CSc1nc(C)nc2sc(C)c(C)c12	10.2	x	20.3	x	x	x	x
CCOc1ccccc1C(=O)Nc1ccccc1-c1ccccc1	5.9	2.1	78.5*	9.7	-2.7	0.3	+
CCCCCc1ccc(-c2ccc(=O)[nH]n2)cc1	x	67.4	89.4*	-59.9	-0.7	-13.6	i
CCOc1ccc(Cc2n[nH]c(=S)n2Cc2ccccc2)cc1	2.9	-12.0	65.8*	-3.0	0.4	-8.2	i
Cc1ccc2cc(C)c3nnc(SCC(=O)N4CCN(C(=O)c5ccco5)CC4)n3c2c1C	10.2	x	9.1	x	x	x	x

Bioassay records: PubChem, several laboratories
